These results are taken from ChEMBL document CHEMBL2375266, “Design and synthesis of 2-substituted benzoxazoles as novel PTP1B inhibitors” (Bioorg Med Chem Lett, 2013).

Assay [1] has as its target T1, Tyrosine-protein phosphatase non-receptor type 1 (Homo sapiens, UniProt P18031).
T1 sequence (P18031 whole entry): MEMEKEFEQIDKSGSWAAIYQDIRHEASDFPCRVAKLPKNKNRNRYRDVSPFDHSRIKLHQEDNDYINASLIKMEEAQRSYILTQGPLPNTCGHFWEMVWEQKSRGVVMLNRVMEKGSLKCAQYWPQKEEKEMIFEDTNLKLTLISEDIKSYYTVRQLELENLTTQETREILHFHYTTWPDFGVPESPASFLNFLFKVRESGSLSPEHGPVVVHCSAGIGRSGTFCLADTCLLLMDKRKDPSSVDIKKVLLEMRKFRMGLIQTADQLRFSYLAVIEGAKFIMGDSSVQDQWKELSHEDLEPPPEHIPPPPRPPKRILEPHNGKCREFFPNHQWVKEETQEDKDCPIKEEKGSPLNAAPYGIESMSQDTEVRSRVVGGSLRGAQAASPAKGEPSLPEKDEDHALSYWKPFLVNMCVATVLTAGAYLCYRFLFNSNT
Kind of assay: Inhibition of PTP1B (unknown origin)-mediated pNPP hydrolysis to 4-nitrophenol after 60 mins by spectrophotometric analysis. The procedure, abridged:
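Colorimetric pNPP assay at room temperature in 25 mM Tris pH 7.5, 75 mM NaCl, 1 mM DTT, 0.1% BSA. Compound dilution series was added, and the reaction was started with 5 nM PTP1B. After 60 min it was stopped with NaOH. 4-Nitrophenol was read at 405 nm, with corrections for substrate and compound absorbance.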

Assay [2] concerns the target T2, Tyrosine-protein phosphatase non-receptor type 2 (Homo sapiens, UniProt P17706).
T2 sequence (P17706 whole entry): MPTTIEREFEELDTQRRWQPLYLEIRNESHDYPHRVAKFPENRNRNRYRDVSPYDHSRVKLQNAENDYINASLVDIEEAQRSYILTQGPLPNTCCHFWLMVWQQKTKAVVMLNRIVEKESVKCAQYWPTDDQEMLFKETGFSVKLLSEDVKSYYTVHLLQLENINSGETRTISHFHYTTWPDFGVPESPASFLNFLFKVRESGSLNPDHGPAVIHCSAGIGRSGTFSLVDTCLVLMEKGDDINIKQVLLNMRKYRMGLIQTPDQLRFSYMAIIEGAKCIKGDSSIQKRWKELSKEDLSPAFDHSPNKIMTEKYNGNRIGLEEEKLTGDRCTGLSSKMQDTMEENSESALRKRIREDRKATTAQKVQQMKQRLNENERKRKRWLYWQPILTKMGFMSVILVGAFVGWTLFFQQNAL
As to the kind of experiment: Inhibition of TCPTP (unknown origin).

Assay [3] has as its target T1, Tyrosine-protein phosphatase non-receptor type 1. As to the kind of experiment: Inhibition of PTP1B (unknown origin).

A value given as a limit tells only on which side of the number the result lay.

What is called Ki is a measure of affinity in units of concentration, obtained from inhibition or displacement. High values mean lower affinity, low ones higher affinity. In turn, `O=C(O)c1ccc(CC(c2nc3ccccc3[nH]2)S(=O)(=O)Nc2ccc(F)cc2)cc1` (stereo not given) came in with an inhibition constant Ki in assay [1] greater than 500 µM.

`O=C(O)COc1ccc(CC(c2nc3ccccc3[nH]2)S(=O)(=O)Nc2ccc(F)cc2)cc1O` (stereo not given): the affinity in assay [1] corresponds to a Ki of 162 µM.

Regarding `O=C(O)C(=O)Nc1ccc(CC(c2nc3ccccc3[nH]2)S(=O)(=O)Nc2ccc(F)cc2)cc1` (stereo not given), in assay [1], the inhibitory constant (Ki) amounted to 67.5 µM.

Turning to `O=S(=O)(Nc1ccc(F)cc1)C(Cc1ccc(O)c(O)c1)c1nc2ccccc2[nH]1` (stereo not given), in assay [1], the Ki is 211 µM.

As to `O=C(O)COc1ccc(CC(c2nc3ccccc3o2)S(=O)(=O)Nc2ccc(F)cc2)cc1O` (stereo not given), the Ki in assay [1] turned out to be 66.5 µM.

`O=C(O)C(=O)Nc1ccc(C[C@H](c2nc3ccccc3o2)S(=O)(=O)Nc2ccc(F)cc2)cc1` had a Ki in assay [1] of 35 µM.

For `CN(c1ccc(F)cc1)S(=O)(=O)C(Cc1ccc(NC(=O)C(=O)O)cc1)c1nc2ccccc2[nH]1` (stereo not given), the Ki in assay [1] was 125 µM.

As for `NS(=O)(=O)C(Cc1ccc(NC(=O)C(=O)O)cc1)c1nc2ccccc2o1` (stereo not given), the Ki in assay [1] was 331 µM; in assay [2], 137 µM.

For the molecule `CC(C)(C)NS(=O)(=O)C(Cc1ccc(NC(=O)C(=O)O)cc1)c1nc2ccccc2o1` (stereo not given), the Ki turned out to be 228 µM in assay [1] and 135 µM in assay [2].

`CCCCNS(=O)(=O)C(Cc1ccc(NC(=O)C(=O)O)cc1)c1nc2ccccc2o1` (stereo not given): the figures for the inhibitory constant (Ki) in assay [1] and in assay [2] were 82.4 µM and 33.4 µM, respectively.

For `O=C(O)C(=O)Nc1ccc(CC(c2nc3ccccc3o2)S(=O)(=O)NCCc2ccc(Cl)cc2)cc1` (stereo not given), in assay [1], affinity was put at a Ki of 41 µM.

On to `O=C(O)C(=O)Nc1ccc(CC(c2nc3ccccc3o2)S(=O)(=O)N(Cc2ccc(F)cc2)Cc2ccc(F)cc2)cc1` (stereo not given), for which the inhibition constant (Ki) in assay [1] turned out to be 10 µM.

As to `O=C(O)C(=O)Nc1ccc(C[C@H](c2nc3ccccc3o2)S(=O)(=O)N(Cc2ccc(Cl)cc2)Cc2ccc(Cl)cc2)cc1`, the results for the Ki in assay [1] and in assay [2] were 6.7 µM and 3.7 µM, respectively.

In assay [1], `O=C(O)C(=O)Nc1ccc(CC(c2nc3ccccc3o2)S(=O)(=O)N(Cc2ccccc2C(F)(F)F)Cc2ccccc2C(F)(F)F)cc1` (stereo not given) gave an inhibition constant (Ki) of 6.8 µM.

Turning to `O=C(O)C(=O)Nc1ccc(CC(c2nc3ccccc3o2)S(=O)(=O)N(Cc2cccc(C(F)(F)F)c2)Cc2cccc(C(F)(F)F)c2)cc1` (stereo not given), the inhibition constant Ki in assay [1] amounted to 35 µM; in assay [2] it was 21 µM.

As for `O=C(O)C(=O)Nc1ccc(CC(c2nc3ccccc3o2)S(=O)(=O)N(Cc2ccc(C(F)(F)F)cc2)Cc2ccc(C(F)(F)F)cc2)cc1` (stereo not given), the Ki in assay [1] stood at 7.7 µM; in assay [2] it was 12.5 µM.

Regarding `COc1ccc(CN(Cc2ccc(OC)cc2)S(=O)(=O)C(Cc2ccc(NC(=O)C(=O)O)cc2)c2nc3ccccc3o2)cc1` (stereo not given), the inhibition constant Ki in assay [1] is 14 µM; in assay [2] it was 18.9 µM.

For the molecule `O=C(O)C(=O)Nc1ccc(CC(c2nc3ccccc3o2)S(=O)(=O)N(Cc2ccc(OC(F)(F)F)cc2)Cc2ccc(OC(F)(F)F)cc2)cc1` (stereo not given), the Ki was found to be 16.8 µM in assay [1] and 17.2 µM in assay [2].

As for `CC(C)(C)c1ccc(CN(Cc2ccc(C(C)(C)C)cc2)S(=O)(=O)C(Cc2ccc(NC(=O)C(=O)O)cc2)c2nc3ccccc3o2)cc1` (stereo not given), the inhibition constant Ki was determined as 14.9 µM in assay [1] and 6.4 µM in assay [2].

In the case of `O=C(O)CN(CC(=O)O)S(=O)(=O)C(Cc1ccc(NC(=O)C(=O)O)cc1)c1nc2ccccc2o1` (stereo not given), the inhibition constant (Ki) in assay [1] is 235 µM; in assay [2], 22 µM.

In the case of `Cc1ccc(NS(=O)(=O)C(Cc2ccc(NC(=O)C(=O)O)cc2)c2nc3ccccc3o2)cc1` (stereo not given), the Ki in assay [1] was 62 µM; in assay [2], 9.2 µM.

As for `O=C(O)C(=O)Nc1ccc(CC(c2nc3ccccc3o2)S(=O)(=O)Nc2ccc(C(F)(F)F)cc2)cc1` (stereo not given), the inhibitory constant (Ki) in assay [1] was 23.6 µM; in assay [2], 8 µM.

As for `COc1ccc(NS(=O)(=O)C(Cc2ccc(NC(=O)C(=O)O)cc2)c2nc3ccccc3o2)cc1` (stereo not given), the inhibition constant (Ki) came to 68.8 µM in assay [1] and 134 µM in assay [2].

With `CC(C)Oc1ccc(NS(=O)(=O)C(Cc2ccc(NC(=O)C(=O)O)cc2)c2nc3ccccc3o2)cc1` (stereo not given), the Ki in assay [1] was determined as 92 µM; in assay [2], 101 µM.

For `CC(=O)NS(=O)(=O)C(Cc1ccc(NC(=O)C(=O)O)cc1)c1nc2ccccc2o1` (stereo not given), the Ki was found to be 63 µM in assay [1] and 86.5 µM in assay [2].

As to `O=C(O)C(=O)Nc1ccc(CC(c2nc3ccccc3o2)S(=O)(=O)NC(=O)c2ccccc2)cc1` (stereo not given), the values for the inhibition constant (Ki) in assay [1] and in assay [2] were 125 µM and 256 µM, respectively.

With `O=C(O)C(=O)Nc1ccc(CC(c2nc3ccccc3o2)S(=O)(=O)NC(=O)c2ccc(Cl)cc2)cc1` (stereo not given), the values for the inhibition constant (Ki) in assay [1] and in assay [2] were 82.4 µM and 13.1 µM, respectively.

In turn, `CCc1cc(CN(C(C)=O)C(=O)NCCCCOc2cccc(O)c2C(=O)OC)ccc1N(C(=O)C(=O)O)c1ccccc1C(=O)O` had a Ki in assay [3] of 0.018 µM.
